Test results reported in ChEMBL document CHEMBL4706730, “A Set of Highly Sensitive Sirtuin Fluorescence Probes for Screening Small-Molecular Sirtuin Defatty-Acylase Inhibitors” (ACS Med Chem Lett, 2021).
The source made the active and inactive calls. No cut-off for these calls is given here.

Key:
[1] = target: T1, NAD-dependent protein deacetylase sirtuin-3, mitochondrial (Homo sapiens) (UniProt Q9NTG7); test: (§1) Inhibition of 5-(3-((1r,4r)-4-((5S,8S,11S,14S,17S,20S,29S)-11-((1H-imidazol-4-yl)methyl)-1,33-diamino-5-carbamoyl-17-(4-(4-(4-((4-(dimethylamino)phenyl)diazenyl)phenyl)butanamido)butyl)-8,14-bis(3-guanidinopropyl)-20-methyl-7,10,13,16,19,22,25,28-octaoxo-6,9,12,15,18,21,24,27-octaazatritriacontan-29-ylcarbamoyl)cyclohexyl)thioureido)-2-(6-hydroxy-3-oxo-3H-xanthen-9-yl)benzoic acid binding to SIRT3 (unknown origin) at 50 uM measured after 2 hrs in presence of NAD+ by fluorometric method
T1 sequence (whole entry): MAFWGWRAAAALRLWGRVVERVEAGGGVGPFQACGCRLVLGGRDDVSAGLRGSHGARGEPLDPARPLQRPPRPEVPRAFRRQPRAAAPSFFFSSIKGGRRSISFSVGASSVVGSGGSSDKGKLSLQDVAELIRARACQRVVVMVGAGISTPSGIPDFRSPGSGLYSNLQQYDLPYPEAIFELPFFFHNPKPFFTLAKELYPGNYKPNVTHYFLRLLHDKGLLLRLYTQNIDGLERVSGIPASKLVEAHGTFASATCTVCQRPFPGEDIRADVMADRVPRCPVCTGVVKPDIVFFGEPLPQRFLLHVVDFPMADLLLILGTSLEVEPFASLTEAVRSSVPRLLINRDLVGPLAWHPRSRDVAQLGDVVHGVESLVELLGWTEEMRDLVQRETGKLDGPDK

[2] = target: T2, NAD-dependent protein deacetylase sirtuin-2 (Homo sapiens, UniProt Q8IXJ6); test: (§2) Inhibition of p53(Myr)-AMC binding to SIRT2 (unknown origin) incubated for 3 hrs in presence of NAD+ followed by trypsin addition and measured at 5 mins interval for 20 mins by fluorometric method
T2 sequence (Q8IXJ6 whole entry): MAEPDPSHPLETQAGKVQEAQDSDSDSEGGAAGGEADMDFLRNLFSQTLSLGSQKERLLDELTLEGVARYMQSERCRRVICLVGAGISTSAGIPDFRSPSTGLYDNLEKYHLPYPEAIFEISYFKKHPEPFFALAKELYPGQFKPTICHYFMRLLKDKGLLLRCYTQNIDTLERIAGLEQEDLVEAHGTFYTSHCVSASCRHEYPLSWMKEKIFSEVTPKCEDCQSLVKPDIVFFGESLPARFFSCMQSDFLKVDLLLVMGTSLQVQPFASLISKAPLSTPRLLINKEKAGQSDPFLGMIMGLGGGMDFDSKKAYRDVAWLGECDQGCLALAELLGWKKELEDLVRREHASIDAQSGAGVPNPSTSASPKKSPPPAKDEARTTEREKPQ

[3] = target: T3, NAD-dependent protein deacetylase sirtuin-2 (Homo sapiens) (UniProt Q8IXJ6); test: as §2; details: time 200.0 min
T3 sequence (whole entry): T2 sequence (Q8IXJ6 whole entry)

[4] = target: T4, NAD-dependent protein deacetylase sirtuin-1 (Homo sapiens) (UniProt Q96EB6); test: as §1, with “SIRT1” for “SIRT3”
T4 sequence (whole entry): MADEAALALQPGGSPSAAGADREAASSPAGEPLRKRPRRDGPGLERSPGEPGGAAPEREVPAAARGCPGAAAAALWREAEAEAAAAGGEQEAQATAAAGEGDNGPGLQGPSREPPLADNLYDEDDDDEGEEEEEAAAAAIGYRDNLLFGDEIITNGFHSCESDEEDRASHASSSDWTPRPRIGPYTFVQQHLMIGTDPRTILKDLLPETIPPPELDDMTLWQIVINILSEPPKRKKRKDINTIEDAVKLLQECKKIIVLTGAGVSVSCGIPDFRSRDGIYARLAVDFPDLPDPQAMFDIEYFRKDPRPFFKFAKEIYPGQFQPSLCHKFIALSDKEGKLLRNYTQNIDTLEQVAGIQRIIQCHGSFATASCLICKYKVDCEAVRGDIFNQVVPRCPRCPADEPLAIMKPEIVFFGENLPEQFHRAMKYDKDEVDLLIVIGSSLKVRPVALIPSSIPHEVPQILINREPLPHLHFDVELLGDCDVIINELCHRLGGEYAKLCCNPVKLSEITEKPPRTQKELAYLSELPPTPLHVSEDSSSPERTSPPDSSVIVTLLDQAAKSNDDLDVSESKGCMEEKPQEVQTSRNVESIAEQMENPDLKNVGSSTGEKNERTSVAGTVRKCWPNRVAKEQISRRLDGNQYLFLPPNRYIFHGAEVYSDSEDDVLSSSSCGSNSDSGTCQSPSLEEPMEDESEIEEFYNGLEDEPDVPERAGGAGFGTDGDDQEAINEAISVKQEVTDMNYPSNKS

[5] = target: T3, NAD-dependent protein deacetylase sirtuin-2 (Homo sapiens); test: as §1, with “SIRT2” for “SIRT3”, “10” for “50”, “method relative to control” for “method”
Outline: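 In the primary library screen, 384-well plates held SIRT2 with the Dabcyl-BH/H4K16 one-step FRET probe. Each compound was tested at 10 μM with 0.5% DMSO, and inhibition was taken from the fluorescence signal.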

[6] = target: T2, NAD-dependent protein deacetylase sirtuin-2; test: Inhibition of SIRT2 deacetylation activity (unknown origin) using FLUOR DE LYS SIRT2 peptide as substrate incubated for 2 hrs in presence of NAD+ measured at 5 mins interval for 20 mins by fluorescence assay
[7] = target: NAD-dependent protein deacylase sirtuin-6 (Homo sapiens) (UniProt Q8N6T7); test: Inhibition of 5-[[(1r,4r)-4-[[(1S)-4-amino-1-[[(1S,2R)-1-[[(1S)-2-[[(1S)-1-[[(1S)-1-[[(1S)-2-[[(1S,2R)-1-[[2-(carboxymethylamino)-2-oxoethyl]carbamoyl]-2-hydroxypropyl]amino]-1-(hydroxymethyl)-2-oxoethyl]carbamoyl]-5-[3-[N-methyl-4-[(4-nitrophenyl)azo]anilino]propanoylamino]pentyl]carbamoyl]-4-guanidinobutyl]amino]-1-methyl-2-oxoethyl]carbamoyl]-2-hydroxypropyl]carbamoyl]-4-oxobutyl]carbamoyl]cyclohexyl]carbamothioylamino]-2-(3-hydroxy-6-oxoxanthen-9-yl)benzoic acid binding to SIRT6 (unknown origin) at 50 uM measured after 2 hrs in presence of NAD+ by fluorometric method
Chain of NAD-dependent protein deacylase sirtuin-6 (Homo sapiens) (Q8N6T7 whole entry): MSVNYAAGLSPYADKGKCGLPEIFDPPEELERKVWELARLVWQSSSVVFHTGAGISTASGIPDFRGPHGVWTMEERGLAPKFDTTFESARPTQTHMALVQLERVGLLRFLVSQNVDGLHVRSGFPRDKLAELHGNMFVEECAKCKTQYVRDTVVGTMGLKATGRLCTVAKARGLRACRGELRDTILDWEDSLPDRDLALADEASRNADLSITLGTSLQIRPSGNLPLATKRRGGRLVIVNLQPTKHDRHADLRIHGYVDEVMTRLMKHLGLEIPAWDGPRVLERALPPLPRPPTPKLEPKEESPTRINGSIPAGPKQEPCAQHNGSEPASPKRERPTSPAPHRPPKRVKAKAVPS

[8] = target: T2, NAD-dependent protein deacetylase sirtuin-2; test: as §1, with “SIRT2” for “SIRT3”, “origin)” for “origin) at 50 uM”
Outline: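 The second screen used the same SIRT2 one-step FRET probe conditions, validated at 2.92 nM SIRT2. Compounds were tested over a range of concentrations to check dose-dependency, and the IC50 was derived from the dose–response curve.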

CCOC(=O)C[C@@H]1C[C@@H](C(C)C)[C@H](CNC(=O)c2cncnc2)C=C1C
inhibition [1]: inactive | IC50 [2]: 44.4 µM | inhibition [3]: Dose-dependent effect | inhibition [4]: inactive | inhibition [5]: > 35% | IC50 [6]: 5.09 µM | inhibition [7]: inactive | IC50 [8]: 47.9 µM
